Experimental data from ChEMBL document CHEMBL4406800, “Discovery of Potent Protease-Activated Receptor 4 Antagonists with in Vivo Antithrombotic Efficacy” (J Med Chem, 2019).
One block for each molecule: values may come before it.

Experiments:
[1] = Oral bioavailability in rat at 2 mg/kg; format: ADME, organism-based; settings: in vivo
How it was run: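 Rat dosing: iv 0.5 mpk as a 10 min infusion in 25/75 propylene glycol/PEG400 at 2 ml/kg. po 2 mpk in 5/5/90 EtOH/TPGS/PEG300 at 5 mL/kg.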

[2] = Stability in rat liver microsomes assessed as parent compound remaining measured after 10 mins; format: ADME, Microsome; settings: read-out: Stability
[3] = biological target: T1, Proteinase-activated receptor 4 (Homo sapiens, UniProt Q96RI0); assay: Antagonist activity at full-length human PAR4 expressed in HEK293 cells assessed as inhibition of AYPGKF-induced intracellular calcium mobilization preincubated for 30 mins followed by AYPGKF addition and measured by calcium indicator-based FLIPR assay; format: functional, cell-based
T1 sequence (Q96RI0 whole entry): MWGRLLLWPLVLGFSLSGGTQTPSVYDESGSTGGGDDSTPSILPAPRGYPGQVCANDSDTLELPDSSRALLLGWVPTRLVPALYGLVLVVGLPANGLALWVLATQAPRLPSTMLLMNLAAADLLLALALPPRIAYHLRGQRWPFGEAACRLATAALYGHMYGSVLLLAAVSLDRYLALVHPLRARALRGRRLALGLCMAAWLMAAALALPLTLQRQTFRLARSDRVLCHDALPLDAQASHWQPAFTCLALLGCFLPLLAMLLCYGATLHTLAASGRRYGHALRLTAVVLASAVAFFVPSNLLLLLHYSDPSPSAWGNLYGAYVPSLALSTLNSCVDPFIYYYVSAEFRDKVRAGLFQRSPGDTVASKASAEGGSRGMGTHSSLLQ

[4] = Stability in human liver microsomes assessed as parent compound remaining measured after 10 mins; format: ADME, Microsome; settings: for remaining at 10 min: liver microsomes, read-out: Stability; for Stability: microsomes, 10 min
[5] = Protein binding in rat plasma; format: ADME, cell-free; settings: read-out: PPB (converted)
[6] = Half life in monkey liver microsomes; format: ADME, Macaca mulatta, Microsome; settings: rhesus monkey
[7] = Clearance in rat at 2 mg/kg, po or 0.5 mg/kg, iv administered as infusion for 10 mins; format: ADME, organism-based; settings: in vivo
Cynomolgus monkey [8] = assay: Antithrombotic activity in cynomolgus monkey electrolytic carotid artery thrombosis assessed as reduction in thrombus weight administered via oral gavage measured after 1.5 hrs; format: functional, organism-based; settings: Macaca fascicularis
How it was run: (§1)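 Monkeys retired from earlier studies after a washout of at least 4 weeks, randomized to vehicle (n=8) or 0.4, 2 or 10 mg/kg (n=7 each). Dosed by oral gavage in 40/60 w/w TPGS/PEG400 at 2 ml/kg. Anesthetized and surgically prepared 1.5 h post-dose. Thrombosis and bleeding time measured in the same animal.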

[9] = Half life in dog liver microsomes; format: ADME, Canis lupus familiaris, Microsome
[10] = Half life in dog at 2 mg/kg, po or 0.5 mg/kg, iv administered as infusion for 10 mins; format: ADME, organism-based, Canis lupus familiaris; settings: in vivo
How it was run: (§2)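 Dog and monkey dosing: iv 0.5 mpk as a 10 min infusion in PEG400 at 0.8 ml/kg. po 2 mpk in 40/60 TPGS/PEG400 at 0.5 mL/kg.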

Cynomolgus monkey [11] = assay: Antithrombotic activity in cynomolgus monkey electrolytic carotid artery thrombosis assessed as reduction in thrombus weight at 2 mg/kg, po administered via gavage measured after 1.5 hrs relative to control; format: functional, Macaca fascicularis; parameters: scale not given: the % may be the effect or the level left; how it was run: as §1
[12] = Oral bioavailability in dog at 2 mg/kg; format: ADME, organism-based, Canis lupus familiaris; settings: in vivo; how it was run: as §2
[13] = Oral bioavailability in monkey at 2 mg/kg; format: ADME, organism-based, Macaca mulatta; settings: rhesus monkey, in vivo; how it was run: as §2
[14] = Protein binding in dog plasma; format: ADME, cell-free, Canis lupus familiaris; settings: read-out: PPB
Cynomolgus monkey [15] = assay: Antithrombotic activity in cynomolgus monkey electrolytic carotid artery thrombosis assessed as reduction in thrombus weight at 10 mg/kg, po administered via gavage measured after 1.5 hrs relative to control; format: functional, Macaca fascicularis; parameters: scale not given: the % may be the effect or the level left; how it was run: as §1
[16] = Clearance in monkey at 2 mg/kg, po or 0.5 mg/kg, iv administered as infusion for 10 mins; format: ADME, organism-based, Macaca mulatta; settings: rhesus monkey, in vivo; how it was run: as §2
[17] = Half life in rat at 2 mg/kg, po or 0.5 mg/kg, iv administered as infusion for 10 mins; format: ADME, organism-based; settings: in vivo
[18] = Half life in monkey at 2 mg/kg, po or 0.5 mg/kg, iv administered as infusion for 10 mins; format: ADME, organism-based, Macaca mulatta; settings: rhesus monkey, in vivo; how it was run: as §2
[19] = Clearance in dog at 2 mg/kg, po or 0.5 mg/kg, iv administered as infusion for 10 mins; format: ADME, organism-based, Canis lupus familiaris; settings: in vivo; how it was run: as §2
hERG (KCNH2) = hERG (KCNH2) (Homo sapiens, UniProt Q12809); assay: Inhibition of human ERG at 10 uM by patch clamp method
[20] = biological target: T2, Proteinase-activated receptor 4 (Homo sapiens) (UniProt Q96RI0); assay: Displacement of [3H]BMS-986120 from His-tagged human PAR4 expressed in HEK293 cell membranes assessed as dissociation rate constant measured after 2 hrs
T2 sequence (whole entry): T1 sequence (Q96RI0 whole entry)

[21] = Protein binding in mouse plasma; format: ADME, cell-free; settings: read-out: PPB (converted)
[22] = Half life in mouse liver microsomes; format: ADME, Microsome
[23] = biological target: T3, Nuclear receptor subfamily 1 group I member 2 (Homo sapiens, UniProt O75469); assay: Activation of human PXR; format: ADME
T3 sequence (O75469 whole entry): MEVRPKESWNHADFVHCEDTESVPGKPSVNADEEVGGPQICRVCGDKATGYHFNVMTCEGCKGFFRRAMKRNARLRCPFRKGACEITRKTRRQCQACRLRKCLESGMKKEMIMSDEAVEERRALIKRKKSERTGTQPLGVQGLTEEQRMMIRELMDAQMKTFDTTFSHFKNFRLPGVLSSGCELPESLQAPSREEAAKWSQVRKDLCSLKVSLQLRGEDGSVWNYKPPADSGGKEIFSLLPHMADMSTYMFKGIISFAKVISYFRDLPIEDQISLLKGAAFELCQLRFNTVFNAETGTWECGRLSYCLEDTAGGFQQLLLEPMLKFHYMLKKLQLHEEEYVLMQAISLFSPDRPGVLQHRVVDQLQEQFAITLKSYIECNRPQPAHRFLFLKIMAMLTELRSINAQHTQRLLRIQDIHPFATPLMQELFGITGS

[24] = Protein binding in monkey plasma; format: ADME, cell-free, Macaca mulatta; settings: rhesus monkey, read-out: PPB
[25] = biological target: T2, Proteinase-activated receptor 4 (Homo sapiens); assay: Displacement of [3H]BMS-986120 from His-tagged human PAR4 expressed in HEK293 cell membranes assessed as association rate constant
How it was run: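 HEK293 membranes expressing PAR4. Association kinetics measured; values are mean ± standard deviation, n = 3.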

[26] = Toxicity in cynomolgus monkey assessed as prolongation of kidney bleeding time at 10 mg/kg, po administered via gavage measured up to 20 mins; format: organism-based, Macaca fascicularis; settings: in vivo
How it was run: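 Oral gavage at 10 mg/kg or vehicle (40/60 w/w TPGS/PEG400, 2 ml/kg) to monkeys, anesthetized 1.5 h later. Bleeding time taken by renal cortex incision: time until bleeding stopped with no re-bleeding for 30 s, monitored up to 20 min, done in triplicate.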

[27] = Protein binding in human plasma; format: ADME, cell-free; settings: read-out: PPB (converted)
[28] = biological target: T4, Proteinase-activated receptor 1 (Homo sapiens, UniProt P25116); assay: Antagonist activity at PAR1 in human platelet rich plasma assessed as inhibition of SFFLRR-induced platelet aggregation preincubated for 5 mins followed by SFFLRR addition
T4 sequence (P25116 whole entry): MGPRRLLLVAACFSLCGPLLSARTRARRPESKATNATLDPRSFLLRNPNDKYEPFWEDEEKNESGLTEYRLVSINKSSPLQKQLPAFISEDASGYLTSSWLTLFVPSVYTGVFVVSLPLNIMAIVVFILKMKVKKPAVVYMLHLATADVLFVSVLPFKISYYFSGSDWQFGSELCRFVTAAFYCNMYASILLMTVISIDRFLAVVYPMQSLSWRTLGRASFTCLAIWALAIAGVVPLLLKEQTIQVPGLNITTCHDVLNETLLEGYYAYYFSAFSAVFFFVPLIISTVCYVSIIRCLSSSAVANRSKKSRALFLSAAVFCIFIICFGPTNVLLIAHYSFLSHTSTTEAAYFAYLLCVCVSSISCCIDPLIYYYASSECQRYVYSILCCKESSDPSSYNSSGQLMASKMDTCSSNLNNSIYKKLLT

[29] = biological target: CYP450 (isoform not stated) (Homo sapiens, UniProt P04798+P05177+P05181+P08684+P10632+P10635+P11509+P11712+P13584+P20813+P20815+P20853+P24462+P24903+P33260+P33261+P51589+P78329+P98187+Q02928+Q08477+Q16678+Q16696+Q5TCH4+Q6VVX0+Q7Z449+Q8TAV3+Q96SQ9+Q9HB55); assay: Inhibition of CYP450 in human liver microsomes; format: ADME
Cynomolgus monkey [30] = assay: Antithrombotic activity in cynomolgus monkey electrolytic carotid artery thrombosis assessed as reduction in thrombus weight at 0.4 mg/kg, po administered via gavage measured after 1.5 hrs relative to control; format: functional, Macaca fascicularis; parameters: scale not given: the % may be the effect or the level left; how it was run: as §1
[31] = Half life in human liver microsomes; format: ADME, Microsome; settings: for t1/2: microsomes
[32] = Half life in rat liver microsomes; format: ADME, Microsome

Chain of hERG (KCNH2) (Q12809 whole entry): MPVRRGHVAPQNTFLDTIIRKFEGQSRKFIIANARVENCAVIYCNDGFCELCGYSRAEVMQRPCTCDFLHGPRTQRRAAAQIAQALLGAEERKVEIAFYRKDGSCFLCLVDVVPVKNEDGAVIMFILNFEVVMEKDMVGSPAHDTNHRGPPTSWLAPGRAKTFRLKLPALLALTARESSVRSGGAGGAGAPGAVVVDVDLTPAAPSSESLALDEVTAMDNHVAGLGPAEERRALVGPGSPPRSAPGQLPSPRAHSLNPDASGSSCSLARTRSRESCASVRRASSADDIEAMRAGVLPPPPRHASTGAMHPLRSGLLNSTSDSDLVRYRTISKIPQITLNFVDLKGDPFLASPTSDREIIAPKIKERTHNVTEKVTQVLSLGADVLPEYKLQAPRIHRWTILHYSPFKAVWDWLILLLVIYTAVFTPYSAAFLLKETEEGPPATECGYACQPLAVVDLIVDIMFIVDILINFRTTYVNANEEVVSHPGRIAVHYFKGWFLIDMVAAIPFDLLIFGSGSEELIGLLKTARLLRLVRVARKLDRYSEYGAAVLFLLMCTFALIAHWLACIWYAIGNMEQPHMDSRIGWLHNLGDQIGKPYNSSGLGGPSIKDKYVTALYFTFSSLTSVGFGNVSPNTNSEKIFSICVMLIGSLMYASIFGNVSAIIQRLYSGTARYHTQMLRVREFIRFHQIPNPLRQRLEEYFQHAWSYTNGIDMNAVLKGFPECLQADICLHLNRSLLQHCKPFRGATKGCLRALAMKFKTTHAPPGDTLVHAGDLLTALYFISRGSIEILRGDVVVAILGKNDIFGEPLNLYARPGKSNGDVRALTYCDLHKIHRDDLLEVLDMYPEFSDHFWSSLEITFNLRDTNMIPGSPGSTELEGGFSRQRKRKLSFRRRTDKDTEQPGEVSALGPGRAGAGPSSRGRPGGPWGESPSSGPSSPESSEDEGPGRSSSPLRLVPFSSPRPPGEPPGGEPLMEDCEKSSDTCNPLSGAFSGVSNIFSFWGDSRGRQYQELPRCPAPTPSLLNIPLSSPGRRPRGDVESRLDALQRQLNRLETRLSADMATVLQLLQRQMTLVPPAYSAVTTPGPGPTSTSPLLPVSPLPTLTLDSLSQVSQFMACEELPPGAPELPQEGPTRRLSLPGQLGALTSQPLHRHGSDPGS

SMILES: COc1nn2cc(-c3cc4ccccc4o3)nc2s1
t1/2 [31]: 0.115 h
remaining at 10 min [2]: 31%
IC50 [3]: 0.004 µM
Stability [4]: 80%

SMILES: CSc1nn2cc(-c3cc4ccccc4o3)nc2s1
half-life ([31]; liver microsomes): 5.4 min
remaining at 10 min [2]: 4%
IC50 [3]: 0.011 µM
remaining at 10 min [4]: 25%

SMILES: COc1cc(OC)c2cc(-c3cn4nc(OC)sc4n3)oc2c1
clearance [7]: 33 mL/min/kg
t1/2 [31]: 0.283 h
remaining at 10 min [2]: 70%
bioavailability [1]: 1%
half-life [17]: 3.2 h
half-life [32]: 0.367 h
Stability [4]: 86%

SMILES: CCSc1nn2cc(-c3cc4ccccc4o3)nc2s1
remaining at 10 min [2]: 35%
IC50 [3]: 2.9 µM
remaining at 10 min [4]: 45%

SMILES: CNc1nn2cc(-c3cc4ccccc4o3)nc2s1
remaining at 10 min [2]: 2%
IC50 [3]: 0.11 µM
remaining at 10 min [4]: 65%

SMILES: Cc1nn2cc(-c3cc4ccccc4o3)nc2s1
remaining at 10 min [2]: 4%
IC50 [3]: 0.037 µM
remaining at 10 min [4]: 20%

SMILES: COc1cccc(COc2cc(OC)cc3oc(-c4cn5nc(OC)sc5n4)cc23)c1
remaining at 10 min [2]: 34%
IC50 [3]: 0.0094 µM
remaining at 10 min [4]: 69%

Now from value to molecule, other results behind:

bioavailability [1]: 27%
SMILES: COc1cc(OCc2ccccc2)c2cc(-c3cn4nc(OC)sc4n3)oc2c1

remaining at 10 min [2]: 49%
IC50 [3]: 0.0031 µM
remaining at 10 min [4]: 97%
SMILES: COc1cc(OCc2cccc(O)c2)c2cc(-c3cn4nc(OC)sc4n3)oc2c1

fraction unbound [5]: 0.002
half-life [6]: 0.8 h
clearance [7]: 10 mL/min/kg
half-life [9]: 1.67 h
half-life [10]: 7 h
remaining at 10 min [2]: 76%
bioavailability [1]: 11%
bioavailability [12]: 26%
bioavailability [13]: 11%
fraction unbound [14]: ≤ 0.002
clearance [16]: 5.2 mL/min/kg
half-life [17]: 6.9 h
half-life [18]: 6.2 h
clearance [19]: 1.6 mL/min/kg
K [20]: 0.013 min⁻¹
fraction unbound [21]: 0.005
half-life [22]: 2 h
EC50 [23]: > 50 µM
fraction unbound [24]: < 0.002
K [25]: 66700 M⁻¹ s⁻¹
fraction unbound [27]: 0.004
IC50 [28]: > 30 µM
remaining at 10 min [4]: 85%
IC50 [29]: > 40 µM
SMILES: COc1cc(OCc2cccc(OCc3ccccc3)c2)c2cc(-c3cn4nc(OC)sc4n3)oc2c1
Activity (Cynomolgus monkey [8]): Dose-dependent effect
Activity (Cynomolgus monkey [11]): 38%
Activity (Cynomolgus monkey [15]): 38%
inhibition at 10 µM (hERG (KCNH2)): ≤ 10%
Activity [26]: Non-Toxic
Activity (Cynomolgus monkey [30]): 9%

remaining at 10 min [2]: 28%
IC50 [3]: 0.019 µM
remaining at 10 min [4]: 82%
SMILES: COc1cc(OCc2ccccc2OC)c2cc(-c3cn4nc(OC)sc4n3)oc2c1

remaining at 10 min [2]: 46%
IC50 [3]: 0.0016 µM
remaining at 10 min [4]: 90%
SMILES: COc1cc(OCc2ccccc2C)c2cc(-c3cn4nc(OC)sc4n3)oc2c1

remaining at 10 min [2]: 36%
IC50 [3]: 0.00081 µM
remaining at 10 min [4]: 65%
SMILES: COc1cc(OCCOc2ccccc2)c2cc(-c3cn4nc(OC)sc4n3)oc2c1

remaining at 10 min [2]: 43%
IC50 [3]: 0.0011 µM
remaining at 10 min [4]: 89%
SMILES: COc1cc(OCCc2ccccc2)c2cc(-c3cn4nc(OC)sc4n3)oc2c1
